FGF22 binding = shifts melting point of recombinant human FGF22. AID 651658. Q9HCT0. recombinant FGF22 thermal shift, SYPRO orange fluorescence; percent of sucrose octasulfate shift, DMSO zero. actives 1.5% (n = 340,000). activity (Tm shift, normalised), % at 9.99 µM;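 active = mean Tm shift, scaled 0 neutral to 100 positive control, at about 1.3% or above, every replicate too, limit read from the data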
Target sequence (Q9HCT0 whole entry, looked up): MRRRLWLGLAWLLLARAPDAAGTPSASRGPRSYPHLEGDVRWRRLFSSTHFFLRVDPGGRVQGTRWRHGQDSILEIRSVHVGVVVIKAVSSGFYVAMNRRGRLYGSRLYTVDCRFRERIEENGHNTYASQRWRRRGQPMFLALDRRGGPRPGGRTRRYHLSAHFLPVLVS
PDI turbidity = PDI (human) enzyme inhibition; actives 0.052% (n = 350,000); AID 588391; inhibition, % at 10 µM; P07237; PDI insulin aggregation turbidity, A650, 90 min;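 active = mean inhibition across replicates of 30% or more, whatever share of single replicates reach that level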
AF4-AF9 inh = blocks AF4 peptide binding to human AF9 | P42568 | AlphaScreen, biotin-AF4 peptide binding to FLAG-AF9 | inhibition, % at 10 µM | actives 0.47% (n = 350,000) | AID 651704;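 active = every replicate reaching a set inhibition limit, whatever the replicate mean, cut at about 25% in these data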;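 also: 0% = plate neutral control median and 100% = total signal loss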
FN deposition inh = fibronectin deposition inhibition; AH1F fibroblasts, Alexa488-fibronectin deposition fluorescence, overnight; inhibition, % at 12.6 µM; actives 0.086% (n = 350,000); AID 743247;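 active = mean inhibition across replicates of 30% or more, regardless of how many single replicates reach that level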;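 also: positive control wells lacked labelled fibronectin entirely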
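Schedule: 1 h cell adhesion before compound, then overnight fibronectin incubation; test system: AH1F fibroblast monolayer depositing Alexa488-labelled fibronectin into matrix; quantity: 10000 AH1F cells per well; probe or stimulus: fluorescent fibronectin at 24 nM final; signal: fluorescence, ex 485 nm, em 525 nm; evaluation: percent inhibition as loss of matrix-bound fibronectin fluorescence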
ERp5 inh = ERp5 (human) disulfide isomerase inhibition; ERp5 insulin aggregation, absorbance 650 nm, 90 min; Q15084; AID 651711; actives 0.05% (n = 350,000); inhibition, % at 9.99 µM;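 active = mean replicate inhibition above about 25%, with every replicate also reaching it, limit read from the data, passing the limit was not always enough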
Target sequence (Q15084 whole entry, looked up): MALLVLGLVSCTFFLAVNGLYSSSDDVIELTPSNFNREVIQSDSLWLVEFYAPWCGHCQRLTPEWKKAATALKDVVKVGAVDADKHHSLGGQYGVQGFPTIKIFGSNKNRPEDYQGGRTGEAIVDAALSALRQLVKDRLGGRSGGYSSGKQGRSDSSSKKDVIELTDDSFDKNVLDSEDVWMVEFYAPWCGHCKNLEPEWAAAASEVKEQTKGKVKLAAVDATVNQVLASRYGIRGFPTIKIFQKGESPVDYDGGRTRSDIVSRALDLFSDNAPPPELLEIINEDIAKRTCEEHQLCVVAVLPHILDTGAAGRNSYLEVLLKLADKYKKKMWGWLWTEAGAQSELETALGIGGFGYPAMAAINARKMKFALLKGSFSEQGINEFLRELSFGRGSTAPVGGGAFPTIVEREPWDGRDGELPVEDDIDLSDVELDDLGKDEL
ARNT-TACC3 inh = disruptors of human ARNT/TACC3 interaction. Q9Y6A5. AlphaScreen His-ARNT PAS-B/GST-TACC3 binding, luminescence; TACC3 fragment carries E629A point mutation. inhibition, % at 9.99 µM. actives 0.66% (n = 390,000). AID 623870;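 active = mean inhibition of replicates at least 50% and at least half of replicates each reaching 50%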;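 also: 0% = complete ARNT plus TACC3 wells and 100% = ARNT alone without TACC3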
Numbers without * were called inactive. Rows were chosen to be rich in hits. Some 2.1% of all compounds tested hit in one or more screens of this group.

For CCOC(=O)CCCCC(=O)c1[nH]c(=O)[nH]c1CSCCO the results were FGF22 binding 0, PDI turbidity -2, AF4-AF9 inh 77*, ERp5 inh -1 and ARNT-TACC3 inh 2.
For CCN(CC)Cc1cc(Nc2c3ccccc3nc3c4ccccc4n(C)c23)cc(CN(CC)CC)c1O the results were FGF22 binding -1, PDI turbidity 6, AF4-AF9 inh 55*, FN deposition inh 5, ERp5 inh 5 and ARNT-TACC3 inh 29.
`Cc1ccccc1OCCNc1cc(N2CC(C)NC(C)C2)ccc1[N+](=O)[O-]` (centres undefined) gave FGF22 binding 0, AF4-AF9 inh 38*, FN deposition inh 14, ERp5 inh 3 and ARNT-TACC3 inh 4.
For Cc1cc(C)cc(OCC(=O)Nc2ccc3c(c2)OCCO3)c1 the results were FGF22 binding 43*, PDI turbidity 1, AF4-AF9 inh -2, FN deposition inh -10, ERp5 inh -2 and ARNT-TACC3 inh 7.
For O=C1C=C(c2ccccc2Oc2ccccc2)C[C@@H](c2ccc(F)cc2)C1 the results were FGF22 binding 43*, PDI turbidity -2, AF4-AF9 inh 1, FN deposition inh -2 and ERp5 inh 5.
For CC(C)(c1cc(Cl)c(O)c(CN2CCOCC2)c1)c1cc(Cl)c(O)c(CN2CCOCC2)c1 the results were FGF22 binding 0, PDI turbidity -9, AF4-AF9 inh 11, FN deposition inh 3, ERp5 inh 0 and ARNT-TACC3 inh -3.
Screening C[C@@H]1CN([C@H](C)CO)C(=O)c2cc(C#Cc3cccnc3)cnc2O[C@H]1CN(C)S(=O)(=O)c1ccccc1F returned FGF22 binding 0, AF4-AF9 inh -3, FN deposition inh -4, ERp5 inh -9 and ARNT-TACC3 inh 2.
Screening COCCCNc1nc(=S)[nH]c2cc(OC)c(OC)cc12 returned PDI turbidity -1 and ARNT-TACC3 inh 64*.
`Cc1ccc2nc(CSc3nnc4ccccn34)cc(=O)n2c1` gave FGF22 binding 43*, PDI turbidity -4, AF4-AF9 inh -1, FN deposition inh -5, ERp5 inh 4 and ARNT-TACC3 inh -4.
For COCCSc1ccccc1C(=O)N1CCc2ccccc2C1 the results were FGF22 binding 43*, PDI turbidity 0, AF4-AF9 inh 0, FN deposition inh 7, ERp5 inh -2 and ARNT-TACC3 inh -7.
For Cc1c(C(=O)N2CCN(c3ccccn3)CC2)cccc1[N+](=O)[O-] the results were FGF22 binding 0, PDI turbidity 1, AF4-AF9 inh -5, FN deposition inh 3, ERp5 inh 2 and ARNT-TACC3 inh -8.
`N#C/C(=C/c1ccc(N2CCCC2)c([N+](=O)[O-])c1)c1nc2ccccc2[nH]1` gave PDI turbidity 1, FN deposition inh 7 and ARNT-TACC3 inh -3.
Screening O=C(O)c1cccnc1Cl returned FGF22 binding 0, PDI turbidity 11, AF4-AF9 inh -2, FN deposition inh 0, ERp5 inh 4 and ARNT-TACC3 inh 22.
Screening COc1ccc(-n2c(=S)[nH]c3c(oc4ccccc43)c2=O)cc1 returned PDI turbidity 4, FN deposition inh -2 and ARNT-TACC3 inh -11.
C[C@@H]1CN([C@@H](C)CO)C(=O)c2cccc(NS(=O)(=O)c3ccc(Cl)cc3)c2O[C@H]1CN(C)Cc1ccc(C(F)(F)F)cc1 was read as FGF22 binding 0, AF4-AF9 inh 5, FN deposition inh 4, ERp5 inh 4 and ARNT-TACC3 inh 7.
For COc1ccc(NC(=O)Nc2ccc3c(c2)C(=O)N([C@@H](C)CO)C[C@H](C)[C@@H](CN(C)S(=O)(=O)c2cccs2)OCCCC[C@@H](C)O3)cc1 the results were FGF22 binding 0, AF4-AF9 inh 0, ERp5 inh 1 and ARNT-TACC3 inh 19.
O=C(NCC[C@@H]1CC[C@@H](NS(=O)(=O)Cc2ccccc2)[C@@H](CO)O1)C1CCC1 was read as FGF22 binding 0, AF4-AF9 inh -4, ERp5 inh 0 and ARNT-TACC3 inh 1.
Screening COCCNC(=O)C[C@H]1C[C@H]2c3cc(NC(=O)Nc4ccc(F)cc4)ccc3O[C@H]2[C@H](CO)O1 returned FGF22 binding 0, FN deposition inh -5 and ARNT-TACC3 inh -4.
For CCCN1/C(=C2/SC(=S)N(CC)C2=O)C=Cc2ccccc21 the results were PDI turbidity 2, FN deposition inh 11 and ARNT-TACC3 inh -4.
Screening CN/N=C/c1ccc(C#N)cc1 returned FGF22 binding 43*, PDI turbidity 6, AF4-AF9 inh -1, FN deposition inh 2, ERp5 inh 8 and ARNT-TACC3 inh 6.
COc1ccccc1C(=O)Nc1ccc2c(c1)OC[C@@H](C)N(CC1CC1)C[C@H](C)[C@H](OC)CN(C)C2=O was read as FN deposition inh -3.
`O=C(O)c1cccc2c1C(=O)c1ccccc1-2` gave FGF22 binding 0, PDI turbidity 3, AF4-AF9 inh 1, FN deposition inh 12, ERp5 inh 0 and ARNT-TACC3 inh 2.
O=C(C[C@@H]1C[C@@H]2c3cc(NC(=O)C4CCC4)ccc3O[C@@H]2[C@@H](CO)O1)NCc1ccccn1 was read as FGF22 binding 0, AF4-AF9 inh -1, ERp5 inh -3 and ARNT-TACC3 inh -4.
Fc1ccc2cnc(-c3ccccc3F)cc2c1 was read as FGF22 binding 0, PDI turbidity -2, AF4-AF9 inh 2, FN deposition inh -3, ERp5 inh -7 and ARNT-TACC3 inh 1.
`CC(C)[C@@H]1COCc2cn(nn2)CC[C@@H](Cc2ccc(Cl)cc2)C(=O)N1` gave FN deposition inh -3.
CCCN1CCN(c2ccc([N+](=O)[O-])cc2C#N)CC1 was read as FGF22 binding 43*, PDI turbidity -10, AF4-AF9 inh 2, FN deposition inh -7, ERp5 inh -2 and ARNT-TACC3 inh 2.
Screening COc1ccc(-c2nnn(CC(=O)N(CCO)C(C(=O)NC3CCCC3)c3ccncc3)n2)cc1 (centres undefined) returned FGF22 binding 43*, PDI turbidity 13, AF4-AF9 inh 1, FN deposition inh 7, ERp5 inh 1 and ARNT-TACC3 inh -5.
`COCCNC(=S)Nc1cc(OC)c(OC)cc1C#N` gave FGF22 binding 0, PDI turbidity -4, AF4-AF9 inh -1, FN deposition inh 7, ERp5 inh 2 and ARNT-TACC3 inh 50*.
For OCCC1CN(Cc2cccn2-c2cccnc2)CCN1Cc1ccc(F)cc1 (centres undefined) the results were FGF22 binding 0, PDI turbidity 4, AF4-AF9 inh -1, FN deposition inh 3, ERp5 inh -3 and ARNT-TACC3 inh -7.
